From ChEMBL document CHEMBL3853360, “Combined Interactions with I1-, I2-Imidazoline Binding Sites and α2-Adrenoceptors To Manage Opioid Addiction” (ACS Med Chem Lett, 2016)

What was measured:
[1] = target: T1, Alpha-2B adrenergic receptor (Homo sapiens, UniProt P18089); assay: Agonist activity at human alpha2b-AR expressed in CHO cells assessed as rate of acidification after 240 mins by cytosensor microphysiometric analysis; assay type: cell-based
T1 sequence (P18089 whole entry): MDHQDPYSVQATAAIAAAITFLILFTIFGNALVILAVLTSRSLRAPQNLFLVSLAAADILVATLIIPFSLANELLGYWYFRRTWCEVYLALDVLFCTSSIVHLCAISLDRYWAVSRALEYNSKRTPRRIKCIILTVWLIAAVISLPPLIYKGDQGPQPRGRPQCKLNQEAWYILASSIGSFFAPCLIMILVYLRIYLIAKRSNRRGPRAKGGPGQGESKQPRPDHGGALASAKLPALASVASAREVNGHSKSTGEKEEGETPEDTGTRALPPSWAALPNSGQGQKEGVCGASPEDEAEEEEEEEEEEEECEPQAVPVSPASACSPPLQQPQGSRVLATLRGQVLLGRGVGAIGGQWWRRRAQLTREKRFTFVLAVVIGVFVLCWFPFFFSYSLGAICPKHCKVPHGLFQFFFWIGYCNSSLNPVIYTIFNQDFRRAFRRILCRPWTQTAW
In short: (§1)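 Functional assay in CHO cells stably expressing a single human α2-AR subtype (α2A, α2B or α2C), read on a Cytosensor microphysiometer. Outputs are pEC50, intrinsic activity and, for antagonism, pKb. Intrinsic activity is expressed as a fraction of the full agonist (−)-noradrenaline, set at 1. Values are mean ± SEM of 3–5 separate experiments.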

[2] = target: T2, Alpha-2B adrenergic receptor (Homo sapiens) (UniProt P18089); assay: Agonist activity at human alpha2b-AR expressed in CHO cells assessed as rate of acidification after 240 mins by cytosensor microphysiometric analysis relative to (-)-noradrenaline; assay type: cell-based; in short: as §1
T2 sequence (whole entry): T1 sequence (P18089 whole entry)

[3] = target: T3, Alpha-2C adrenergic receptor (Homo sapiens) (UniProt P18825); assay: Agonist activity at human alpha2c-AR expressed in CHO cells assessed as rate of acidification after 240 mins by cytosensor microphysiometric analysis relative to (-)-noradrenaline; assay type: cell-based; in short: as §1
T3 sequence (whole entry): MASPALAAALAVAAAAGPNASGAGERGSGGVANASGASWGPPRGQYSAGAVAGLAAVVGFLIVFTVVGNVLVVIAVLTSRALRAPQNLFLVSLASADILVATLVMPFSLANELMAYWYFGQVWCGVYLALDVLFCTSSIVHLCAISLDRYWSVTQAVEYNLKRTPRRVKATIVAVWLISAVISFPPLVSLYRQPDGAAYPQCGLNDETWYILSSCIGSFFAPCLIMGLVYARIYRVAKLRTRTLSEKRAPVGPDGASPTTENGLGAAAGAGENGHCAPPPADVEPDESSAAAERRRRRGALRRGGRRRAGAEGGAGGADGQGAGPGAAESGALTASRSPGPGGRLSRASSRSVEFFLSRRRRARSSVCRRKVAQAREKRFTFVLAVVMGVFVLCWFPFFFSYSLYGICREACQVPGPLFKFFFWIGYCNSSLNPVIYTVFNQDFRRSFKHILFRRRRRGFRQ

[4] = Reduction in morphine dependence expression in CD1 mouse assessed as inhibition of naloxone-precipitated forepaw tremor frequency at 5 mg/kg, ip administered acutely 15 mins prior to naloxone challenge relative to control; assay type: functional, organism-based
[5] = Reduction in morphine dependence expression in CD1 mouse assessed as inhibition of naloxone-precipitated rearing frequency at 10 mg/kg, ip administered acutely 15 mins prior to naloxone challenge relative to control; assay type: functional, organism-based
[6] = Reduction in morphine dependence expression in CD1 mouse assessed as inhibition of naloxone-precipitated teeth chattering frequency at 10 mg/kg, ip administered acutely 15 mins prior to naloxone challenge relative to control; assay type: functional, organism-based
[7] = system: Mus musculus; assay: Reduction in morphine dependence acquisition in CD1 mouse assessed as inhibition of naloxone-precipitated jumping at 5 to 10 mg/kg, ip administered 15 mins prior to each morphine challenge relative to control; assay type: functional
In short: (§2)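 Mice received i.p. test compound (5 or 10 mg/kg) 15 min before each of repeated morphine injections, with vehicle and morphine-only controls. Withdrawal was then precipitated with naloxone. Jumping frequency and somatic signs (rearing, forepaw tremor, teeth chattering; summed frequency) were scored and compared with the morphine group. Data are mean ± SEM of 6–10 animals.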

[8] = system: Mus musculus; assay: Reduction in morphine dependence acquisition in CD1 mouse assessed as inhibition of naloxone-precipitated rearing frequency at 5 to 10 mg/kg, ip administered 15 mins prior to each morphine challenge relative to control; assay type: functional; in short: as §2

Structure (SMILES): Cc1ccccc1NCC1=NCCN1
- EC50 [1]: 3.16 µM
- Intrinsic activity [2]: 0.4
- Intrinsic activity [3]: 0.8
- inhibition [4]: 86%
- inhibition [5]: 93%
- inhibition [6]: 93%
- inhibition (INH) [7]: 80%
- inhibition (INH) [8]: 80%
